Test results from ChEMBL document CHEMBL3108680, “Diversity-oriented synthesis of α-aminophosphonates: a new class of potential anticancer agents” (Eur J Med Chem, 2013).
Activity calls are given as the source filed them. The rule behind the calls is not given here.

What was measured:
Assay type in all cases: functional, cell-based
Jurkat [1] = test: Cytotoxicity against human Jurkat cells after 48 hrs by MTT assay
In short: (§1)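 Cells seeded at line-dependent densities, held 24 h compound-free, then exposed 48 h to six 2-fold dilutions (top […]). MTT (10 mg/ml PBS solution) added for 4 h at 37 °C; DMSO-solubilized formazan read at 570 nm. Three runs in triplicate.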

[2] = (§2) Cytotoxicity against human MG63 cells after 48 hrs by MTT assay; conditions: MG-63, 48 h
In short: (§3)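 Cells seeded at densities suited to their growth and incubated 24 h compound-free. They were then treated 48 h with six 2-fold serial dilutions, top […]. Viability was measured by MTT (added from a 10 mg/ml PBS solution; 4 h, 37 °C), followed by centrifugation, DMSO dissolution and A570. Run thrice in triplicate; mean ± SD, n = 3.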

MG-63 [3] = test: as §2; in short: as §3
[4] = (§4) Cytotoxicity against human COLO320DM cells after 48 hrs by MTT assay; conditions: COLO 320DM
In short: as §1, with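 “Jurkat and Colo 320DM grown in RPMI 1640 with 10% FBS and 1% ampicillin; A549 in 90% DMEM with 10% FBS. Cells” for “Cells”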

COLO 320DM [5] = test: as §4
In short: as §1, with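 “Jurkat and Colo 320DM grown in RPMI 1640 with 10% FBS and 1% ampicillin; A549 in 90% DMEM with 10% FBS. Cells” for “Cells”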

NCI-H23 [6] = test: Cytotoxicity against human NCI-H23 cells after 48 hrs by MTT assay; conditions: for IC50: NCI-H23, 48 h; in short: as §3
A549 [7] = test: Cytotoxicity against human A549 cells after 48 hrs by MTT assay; conditions: for IC50: A549, 48 h
In short: as §1, with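 “Jurkat and Colo 320DM grown in RPMI 1640 with 10% FBS and 1% ampicillin; A549 in 90% DMEM with 10% FBS. Cells” for “Cells”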

MG-63 [8] = test: Cytotoxicity against human MG63 cells at 500 uM after 48 hrs by MTT assay
COLO 320DM [9] = test: Cytotoxicity against human COLO320DM cells at 500 uM after 48 hrs by MTT assay
A549 [10] = test: Cytotoxicity against human A549 cells at 500 uM after 48 hrs by MTT assay
Jurkat [11] = test: Cytotoxicity against human Jurkat cells at 500 uM after 48 hrs by MTT assay
NCI-H23 [12] = test: Cytotoxicity against human NCI-H23 cells at 500 uM after 48 hrs by MTT assay
Jurkat [13] = test: Cytotoxicity against human Jurkat cells at 100 uM after 48 hrs by MTT assay
Jurkat [14] = test: Cytotoxicity against human Jurkat cells at 200 uM after 48 hrs by MTT assay
COLO 320DM [15] = test: Cytotoxicity against human COLO320DM cells at 200 uM after 48 hrs by MTT assay
A549 [16] = test: Cytotoxicity against human A549 cells at 200 uM after 48 hrs by MTT assay
MG-63 [17] = test: Cytotoxicity against human MG63 cells at 250 uM after 48 hrs by MTT assay
NCI-H23 [18] = test: Cytotoxicity against human NCI-H23 cells at 250 uM after 48 hrs by MTT assay

| SMILES | IC50 (Jurkat [1]) | inhibition (Jurkat [1]) | IC50 [2] | inhibition (MG-63 [3]) | IC50 [4] | inhibition (COLO 320DM [5]) | inhibition (NCI-H23 [6]) | IC50 (NCI-H23 [6]) | inhibition (A549 [7]) | IC50 (A549 [7]) | also measured |
| --- | --- | --- | --- | --- | --- | --- | --- | --- | --- | --- | --- |
| CCCCOP(=O)(OCCCC)C(N[C@H](C)c1ccccc1)c1ccc2c(c1)OCO2 (stereo partly specified) | 4 µM | Dose-dependent effect | 13.6 µM | Dose-dependent effect | 15.8 µM | Dose-dependent effect | Dose-dependent effect | 28.6 µM | Dose-dependent effect | 43.4 µM |  |
| O=P(Oc1ccccc1)(Oc1ccccc1)C(Nc1cccc(F)c1)c1ccc2c(c1)OCO2 (stereo unspecified) | 490 µM | Dose-dependent effect |  |  |  |  | Dose-dependent effect | 48.2 µM |  |  | inhibition (MG-63 [8]): inactive; inhibition (COLO 320DM [9]): inactive; inhibition (A549 [10]): inactive |
| CCOP(=O)(OCC)C(Nc1ccccc1)c1ccc2c(c1)OCO2 (stereo unspecified) | > 500 µM | Dose-dependent effect | 68.8 µM | Dose-dependent effect | 92 µM | Dose-dependent effect | Dose-dependent effect | 65.8 µM | Dose-dependent effect | 134 µM |  |
| CCOP(=O)(OCC)C(Nc1ccccc1O)c1ccc2c(c1)OCO2 (stereo unspecified) | > 500 µM | Dose-dependent effect | 115 µM | Dose-dependent effect | 79.4 µM | Dose-dependent effect | Dose-dependent effect | 190 µM | Dose-dependent effect | 278 µM |  |
| CCCCOP(=O)(OCCCC)C(Nc1cccc(Cl)c1)c1ccc2c(c1)OCO2 (stereo unspecified) | > 500 µM | Dose-dependent effect | 108 µM | Dose-dependent effect | 93 µM | Dose-dependent effect | Dose-dependent effect | 77.2 µM | Dose-dependent effect | 263 µM |  |
| COc1cccc2c1C(=O)c1c(O)c3c(c(O)c1C2=O)C[C@@](O)(C(=O)CO)C[C@@H]3O[C@H]1C[C@H](N)[C@H](O)[C@H](C)O1 [DOXORUBICIN] |  |  | 3.17 µM | Dose-dependent effect |  |  |  |  | Dose-dependent effect | 4 µM |  |
| O=c1[nH]cc(F)c(=O)[nH]1 [FLUOROURACIL] |  |  |  |  | 2 µM | Dose-dependent effect |  |  |  |  |  |
| CCCCOP(=O)(OCCCC)C(N[C@@H](C)c1ccccc1)c1ccc2c(c1)OCO2 (stereo partly specified) |  |  |  |  |  |  |  |  |  |  | inhibition (Jurkat [11]): inactive; inhibition (MG-63 [8]): inactive; inhibition (COLO 320DM [9]): inactive; inhibition (NCI-H23 [12]): inactive; inhibition (A549 [10]): inactive |
| CCOP(=O)(OCC)C(Nc1ccccc1)c1ccc([N+](=O)[O-])cc1 (stereo unspecified) |  |  | 31.9 µM | Dose-dependent effect | 42.1 µM | Dose-dependent effect | Dose-dependent effect | 37.4 µM | Dose-dependent effect | 57.5 µM | inhibition (Jurkat [13]): inactive |
| CCOP(=O)(OCC)C(Nc1ccccc1)c1ccc(OC)cc1 (stereo unspecified) |  |  | 106 µM | Dose-dependent effect |  |  | Dose-dependent effect | 53.8 µM |  |  | inhibition (Jurkat [14]): inactive; inhibition (COLO 320DM [15]): inactive; inhibition (A549 [16]): inactive |
| CO[C@@]12[C@H](COC(N)=O)C3=C(C(=O)C(C)=C(N)C3=O)N1C[C@@H]1N[C@@H]12 [MITOMYCIN] |  |  |  |  |  |  | Dose-dependent effect | 2 µM |  |  |  |
| CCCCOP(=O)(OCCCC)C(Nc1ccccc1C)c1ccc2c(c1)OCO2 (stereo unspecified) | > 500 µM | Dose-dependent effect |  |  |  |  |  |  |  |  | inhibition (MG-63 [8]): inactive; inhibition (COLO 320DM [9]): inactive; inhibition (NCI-H23 [12]): inactive; inhibition (A549 [10]): inactive |
| CCOP(=O)(OCC)C(Nc1ccccc1)c1ccc(OC)c(O)c1 (stereo unspecified) | 57 µM | Dose-dependent effect | 37.5 µM | Dose-dependent effect | 47.9 µM | Dose-dependent effect | Dose-dependent effect | 39.7 µM | Dose-dependent effect | 62.4 µM |  |
| CCOP(=O)(OCC)C(Nc1c(C)cccc1C)c1ccc2c(c1)OCO2 (stereo unspecified) | > 500 µM | Dose-dependent effect | 114 µM | Dose-dependent effect | 105 µM | Dose-dependent effect | Dose-dependent effect | 248 µM | Dose-dependent effect | > 500 µM |  |
| CCOP(=O)(OCC)C(Nc1ccccc1)c1ccc(F)cc1 (stereo unspecified) |  |  |  |  | 160 µM | Dose-dependent effect |  |  |  |  | inhibition (Jurkat [11]): inactive; inhibition (MG-63 [8]): inactive; inhibition (NCI-H23 [12]): inactive; inhibition (A549 [10]): inactive |
| CCCCOP(=O)(OCCCC)C(Nc1cccc(F)c1)c1ccc2c(c1)OCO2 (stereo unspecified) | > 500 µM | Dose-dependent effect | 122 µM | Dose-dependent effect | 80.3 µM | Dose-dependent effect | Dose-dependent effect | 95.8 µM | Dose-dependent effect | 364 µM |  |
| CCOP(=O)(OCC)C(Nc1ccccc1)c1ccc(OC)c(OC)c1 (stereo unspecified) |  |  | 34 µM | Dose-dependent effect | 36.4 µM | Dose-dependent effect | Dose-dependent effect | 39.5 µM | Dose-dependent effect | 74.1 µM | inhibition (Jurkat [13]): inactive |
| CC/C(=C(\c1ccccc1)c1ccc(OCCN(C)C)cc1)c1ccccc1 |  | Dose-dependent effect |  |  |  |  |  |  |  |  |  |
| CCCCOP(=O)(OCCCC)C(Nc1ccc2c(c1)OCO2)c1ccc2c(c1)OCO2 (stereo unspecified) | 80 µM | Dose-dependent effect |  |  | 66.5 µM | Dose-dependent effect |  |  | Dose-dependent effect | 192 µM | inhibition (MG-63 [17]): inactive; inhibition (NCI-H23 [18]): inactive |
